Assay results: ChEMBL document CHEMBL3271934, “Inhibition of separated forms of phosphodiesterases from pig coronary arteries by uracils and by 7-substituted derivatives of 1-methyl-3-isobutylxanthine” (J Med Chem, 1976)
Activity calls are given as the source filed them. The rule behind the calls is not given here.

Assays:
[1] = Inhibition of phosphodiesterase (peak-1) isolated from pig coronary artery assessed as inhibition of cGMP hydrolysis using 1 uM cGMP substrate in presence of 3% Me2SO; settings: Sus scrofa; read-out: I50
Procedure, shortened: (§1)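 Enzyme is a separated phosphodiesterase form from pig coronary arteries, assayed with 1 μM substrate at 30° for 30 min. Enzyme dilution gave 10–20% hydrolysis without inhibitor. Compounds were added from 30% Me2SO, giving a final 3% Me2SO in all tubes. Peak I received an optimal amount of activator (15 μg protein). I50 was read from concentration–percent inhibition curves spanning 10^-7 to 10^-4 M (10^-3 M if soluble). MIX reference was run each experiment. Results are mean ± SEM of duplicate determinations across enzyme preparations.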

[2] = Inhibition of phosphodiesterase (peak-1) isolated from pig coronary artery assessed as inhibition of cAMP hydrolysis using 1 uM cAMP substrate in presence of 3% Me2SO; settings: Sus scrofa; read-out: I50; procedure, shortened: as §1
[3] = Inhibition of phosphodiesterase (peak-2) isolated from pig coronary artery assessed as inhibition of cAMP hydrolysis using 1 uM cAMP substrate in presence of 3% Me2SO; settings: Sus scrofa; read-out: I50; procedure, shortened: as §1
Sus scrofa [4] = organism: Sus scrofa; test: Inhibition of phosphodiesterase (peak-2) isolated from pig coronary artery assessed as inhibition of cAMP hydrolysis at 10^-4 M using 1 uM cAMP substrate in presence of 3% Me2SO
Procedure, shortened: (§2)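 Percent inhibition was measured at a single 10^-4 M concentration against a separated pig coronary artery phosphodiesterase form. Conditions: 1 μM substrate, 30°, 30 min, enzyme dilution giving 10–20% uninhibited hydrolysis, final 3% Me2SO in all tubes including blank. Peak I was assayed with an optimal amount of activator (15 μg protein). Results are duplicate determinations, mean ± SEM over separate enzyme preparations.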

Sus scrofa [5] = organism: Sus scrofa; test: Inhibition of phosphodiesterase (peak-1) isolated from pig coronary artery assessed as inhibition of cGMP hydrolysis at 10^-4 M using 1 uM cGMP substrate in presence of 3% Me2SO; procedure, shortened: as §2
Sus scrofa [6] = organism: Sus scrofa; test: Inhibition of phosphodiesterase (peak-1) isolated from pig coronary artery assessed as inhibition of cAMP hydrolysis at 10^-4 M using 1 uM cAMP substrate in presence of 3% Me2SO; procedure, shortened: as §2
Sus scrofa [7] = organism: Sus scrofa; test: Inhibition of phosphodiesterase (peak-1) isolated from pig coronary artery assessed as inhibition of cGMP hydrolysis at 10^-7 to 10^-4 M using 1 uM cGMP substrate in presence of 3% EtOH
Sus scrofa [8] = organism: Sus scrofa; test: Inhibition of phosphodiesterase (peak-1) isolated from pig coronary artery assessed as inhibition of cAMP hydrolysis at 10^-7 to 10^-4 M using 1 uM cAMP substrate in presence of 3% EtOH
Sus scrofa [9] = organism: Sus scrofa; test: Inhibition of phosphodiesterase (peak-2) isolated from pig coronary artery assessed as inhibition of cAMP hydrolysis at 10^-7 to 10^-4 M using 1 uM cAMP substrate in presence of 3% EtOH

| SMILES | IC50 [1] [µM] | IC50 [2] [µM] | IC50 [3] [µM] | inhibition (Sus scrofa [4]) [%] | inhibition (Sus scrofa [5]) [%] | inhibition (Sus scrofa [6]) [%] | inhibition (Sus scrofa [7]) | inhibition (Sus scrofa [8]) | inhibition (Sus scrofa [9]) |
| --- | --- | --- | --- | --- | --- | --- | --- | --- | --- |
| CC(C)Cn1c(=O)n(C)c(=S)c2[nH]cnc21 | 7.1 | 5.5 | 6.8 |  |  |  |  |  |  |
| CC(C)Cn1c(=O)n(C)c(=O)c2c1ncn2Cc1cccc(Cl)c1 | 2.1 | 1.3 | 48 |  |  |  |  |  |  |
| COc1ccccc1Cn1cnc2c1c(=O)n(C)c(=O)n2CC(C)C | 26 | 19 | 75 |  |  |  |  |  |  |
| CC(C)Cn1c(=O)n(C)c(=O)c2c1ncn2Cc1ccc([N+](=O)[O-])cc1 | 34 | 27 | > 100 | 44 |  |  |  |  |  |
| CC(C)Cn1c(N)c(NCc2ccccc2)c(=O)n(C)c1=O |  |  |  | 9 | 30 | 37 |  |  |  |
| CC(C)Cn1c(=O)n(C)c(=O)c2nc[nH]c21 [ISOBUTYLMETHYLXANTHINE] | 6.3 | 3.9 | 15 |  |  |  | Active | Active | Active |
| Cn1c(N)c(NCc2ccccc2)c(=O)n(C)c1=O |  |  |  | 15 | 17 | 26 |  |  |  |
| CC(C)Cn1c(=O)n(C)c(=O)c2c1ncn2CC1CC1 | 6.1 | 3.7 | 20 |  |  |  |  |  |  |
| CC(C)Cn1c(=O)n(C)c(=S)c2c1ncn2Cc1ccccc1 | 3.3 | 2.7 | 28 |  |  |  |  |  |  |
| CC(C)Cn1cc(NCc2ccccc2)c(=O)n(C)c1=O |  |  |  | 6 | 10 | 17 |  |  |  |
| COc1cc(Cn2cnc3c2c(=O)n(C)c(=O)n3CC(C)C)cc(OC)c1OC | 46 | 35 | > 100 | 31 |  |  |  |  |  |
| CC(C)Cn1c(=O)n(C)c(=O)c2c1ncn2Cc1ccccc1[N+](=O)[O-] | 60 | 41 | 142 |  |  |  |  |  |  |
| CC(C)CCn1cnc2c1c(=O)n(C)c(=O)n2CC(C)C | 16 | 19 | > 100 | 36 |  |  |  |  |  |
| CC(C)Cn1c(=O)n(C)c(=O)c2c1ncn2Cc1ccc(Cl)cc1 | 2.1 | 2.3 | 43 |  |  |  |  |  |  |
| CC(C)Cn1c(=O)n(C)c(=O)c2c1ncn2CCc1ccccc1 | 28 | 17 | > 100 | 41 |  |  |  |  |  |
| CC(C)Cn1c(=O)n(C)c(=O)c2c1ncn2Cc1ccccc1 | 4.4 | 3.6 | 108 |  |  |  | Active | Active | Active |
| C#CCn1cnc2c1c(=O)n(C)c(=O)n2CC(C)C | 36 | 28 | 65 |  |  |  |  |  |  |
| CC(C)Cn1c(=O)n(C)c(=O)c2c1ncn2C | 65 | 55 | 126 |  |  |  |  |  |  |
| CC(C)Cn1c(=O)n(C)c(=O)c2c1ncn2Cc1ccncc1 | 146 | 105 | > 300 | 30 |  |  |  |  |  |
